Test results published in article PMC6530469 (Biochemical pharmacology, 2018).
Read-outs that look alike come from different tables or passages of the source.

How the values were obtained:
human A3AR (hA3AR) [1] = biological target: T1, human A3AR (hA3AR) (Homo sapiens, UniProt P0DMS8); assay: […]I-AB-MECA competition, CHO membranes; assay type: binding
T1 sequence (P0DMS8 1-318): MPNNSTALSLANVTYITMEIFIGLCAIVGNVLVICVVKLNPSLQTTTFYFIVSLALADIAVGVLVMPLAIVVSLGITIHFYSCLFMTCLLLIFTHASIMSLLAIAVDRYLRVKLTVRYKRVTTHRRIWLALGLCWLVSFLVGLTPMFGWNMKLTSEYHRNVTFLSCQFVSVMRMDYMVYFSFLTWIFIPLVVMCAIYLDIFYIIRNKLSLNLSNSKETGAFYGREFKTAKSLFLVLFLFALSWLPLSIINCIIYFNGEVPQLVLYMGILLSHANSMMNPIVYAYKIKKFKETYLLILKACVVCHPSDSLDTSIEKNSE

[2] = biological target: T2, hA3AR-NanoBit-βarr2 (A3AR-LgBit with SmBit-βarr2) (Homo sapiens, UniProt P0DMS8); assay: NanoBit βarr2 recruitment, luminescence AUC; assay type: cell-based
T2 sequence (P32121 whole entry partner, one chain of several): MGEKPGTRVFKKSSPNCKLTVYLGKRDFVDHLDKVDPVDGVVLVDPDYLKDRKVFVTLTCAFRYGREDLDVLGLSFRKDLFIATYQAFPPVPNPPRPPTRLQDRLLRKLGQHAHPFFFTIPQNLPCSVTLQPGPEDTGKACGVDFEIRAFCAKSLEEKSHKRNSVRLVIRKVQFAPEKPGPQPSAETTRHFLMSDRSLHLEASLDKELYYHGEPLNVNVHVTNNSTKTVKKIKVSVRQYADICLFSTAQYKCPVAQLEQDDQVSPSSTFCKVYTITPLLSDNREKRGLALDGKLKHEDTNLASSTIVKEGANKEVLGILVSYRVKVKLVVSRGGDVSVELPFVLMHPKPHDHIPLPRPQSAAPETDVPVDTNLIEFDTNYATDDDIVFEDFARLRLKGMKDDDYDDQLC

[3] = biological target: T2, hA3AR-NanoBit-βarr2 (A3AR-LgBit with SmBit-βarr2); assay: cell-based; details: HEK-293T, read-out: Stable A3AR NanoBit® HEK293T cell line^A / Emax (%)
human A3AR (hA3AR) [4] = biological target: T1, human A3AR (hA3AR); assay: cell-based; details: CHO, read-out: Stable A3AR CHO cell line^B / Emax (%)
human A3AR (hA3AR) [5] = biological target: T1, human A3AR (hA3AR); assay: inhibition of forskolin-stimulated cAMP, CHO cells; assay type: cell-based; details: agonism; 10 µM forskolin, 10 µM rolipram, adenosine deaminase
[6] = biological target: T2, hA3AR-NanoBit-βarr2 (A3AR-LgBit with SmBit-βarr2); assay: cell-based; details: HEK-293T, read-out: Stable A3AR NanoBit® HEK293T cell line^A / Emax (%); remark: listed apart in the source
human A3AR (hA3AR) [7] = biological target: T1, human A3AR (hA3AR); assay: inhibition of forskolin-stimulated cAMP, CHO cells; assay type: cell-based
[8] = biological target: T2, hA3AR-NanoBit-βarr2 (A3AR-LgBit with SmBit-βarr2); assay: NanoBit βarr2 recruitment, luminescence AUC; assay type: cell-based; details: agonism; stable HEK293T cells, room temperature, Opti-MEM I
Method in brief: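 Stable HEK293T line retrovirally co-transduced with A3AR-LgBit and SmBit-βarr2, FACS-sorted on co-expressed EGFP/dNGFR. Cells on PDL-coated plates at 5×10^4/well overnight (37°C, 5% CO2), washed twice, detection reagent added, luminescence equilibrated. Agonist added at final 100 pM–25 µM (≤0.5% DMSO), luminescence followed ≥90 min. DMSO solvent blank (0.001–0.5%) in each run.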

EC50 [2] [nM]	Emax [3] [%]	Emax (human A3AR (hA3AR) [4]) [%]	Emax [6] [%]	SMILES	further results
245	73.7 ± 3.1	103 ± 4	–	NCCNC(=O)Cc1ccc(NC(=O)Cc2ccc(Nc3ncnc4c3ncn4[C@@H]3O[C@H](CO)[C@@H](O)[C@H]3O)cc2)cc1 [ADAC, N^6-[4-[[[4-[[[(2-aminoethyl)amino]carbonyl]methyl]anilino]-carbonyl]methyl]phenyl]adenosine]	Ki (human A3AR (hA3AR) [1]): 13.3 ± 3 nM
–	33.5 ± 2.7	0	–	OC[C@H]1O[C@@H](n2cnc3c(NC4CCCC4)nc(Cl)nc32)[C@H](O)[C@@H]1O [CCPA]	LogEC50 (NA, not significantly active at 10 μM) (human A3AR (hA3AR) [5]): > 10 µM
–	99 ± 5.5	98 ± 5	–	CCNC(=O)[C@H]1O[C@@H](n2cnc3c(N)nc(NCCc4ccc(CCC(=O)O)cc4)nc32)[C@H](O)[C@@H]1O [CGS21680]	–
–	56.9 ± 3.7	97 ± 4	–	OC[C@H]1O[C@@H](n2cnc3c(NC4CCCC4)ncnc32)[C@H](O)[C@@H]1O [CPA]	–
1480	–	–	5.8 ± 0.2	OC[C@H]1O[C@@H](n2cnc3c(NC4CCCC4)cc(Cl)nc32)[C@H](O)[C@@H]1O [DCCA]	Ki (human A3AR (hA3AR) [1]): 244 ± 37 nM
–	78.4 ± 2.5	–	–	CNC(=O)[C@H]1O[C@@H](n2cnc3c(NCc4cccc(I)c4)ncnc32)[C@H](O)[C@@H]1O [IB-MECA]	–
–	13 ± 1.6	41 ± 5	–	Nc1nc(Cl)nc2c1ncn2[C@H]1[C@H](O)[C@H](O)[C@]2(CO)C[C@H]12 [MRS1873]	–
24.5	5.2 ± 0.4	–	–	O[C@@H]1[C@H](O)[C@@H]2C[C@@H]2[C@H]1n1cnc2c(NCc3cccc(I)c3)nc(Cl)nc21 [MRS5127]	EC50 (human A3AR (hA3AR) [7]): 12.6 nM
–	9.8 ± 1.2	56 ± 4.8	–	O[C@@H]1[C@H](O)[C@@H]2C[C@@H]2[C@H]1n1cnc2c(NC(C3CC3)C3CC3)nc(Cl)nc21 [MRS5474]	–
5.62	–	–	102 ± 3.6	CNC(=O)[C@@]12C[C@@H]1[C@@H](n1cnc3c(NC)nc(C#Cc4ccccc4Cl)nc31)[C@H](O)[C@@H]2O [MRS5663]	–
1200	–	–	46.8 ± 3.3	CNC(=O)[C@@]12C[C@@H]1[C@@H](n1cnc3c(NCc4cccc(Cl)c4)nc(C#Cc4ccc(-c5ccccc5)cc4)nc31)[C@H](O)[C@@H]2O [MRS5679]	–
–	83.5 ± 4.6	–	–	CNC(=O)[C@@]12C[C@@H]1[C@@H](n1cnc3c(NCc4cccc(Cl)c4)nc(C#Cc4ccc(F)c(F)c4)nc31)[C@H](O)[C@@H]2O [MRS5698]	–
–	91.6 ± 3.4	97.3 ± 2.9	–	CNC(=O)[C@@]12C[C@@H]1[C@@H](n1cnc3c(NC)nc(C#Cc4cccs4)nc31)[C@H](O)[C@@H]2O [MRS5917]	–
4.68	–	–	92.5 ± 2.4	CNC(=O)[C@@]12C[C@@H]1[C@@H](n1cnc3c(NC)nc(C#Cc4ccccc4OC)nc31)[C@H](O)[C@@H]2O [MRS5967]	–
–	–	–	95 ± 4	CNC(=O)[C@@]12C[C@@H]1[C@@H](n1cnc3c(NC)nc(C#Cc4ccc(Cl)s4)nc31)[C@H](O)[C@@H]2O [MRS5980]	–
–	74.4 ± 2.3	95.5 ± 2.3	–	CCNc1cc(C#Cc2ccc(Cl)s2)nc2c1ncn2[C@H]1[C@H](O)[C@H](O)[C@]2(C(=O)NC)C[C@H]12 [MRS7144]	–
21.4	–	–	94.5 ± 4.8	CCCNc1nc(C#Cc2ccc(Cl)s2)nc2c1ncn2[C@H]1[C@H](O)[C@H](O)[C@]2(C(=O)NC)C[C@H]12 [MRS7154]	–
55	–	–	78.2 ± 1.8	CNC(=O)[C@@]12C[C@@H]1[C@@H](n1cnc3c(NC)nc(C#Cc4ccc(Cl)s4)cc31)[C@H](O)[C@@H]2O [MRS7173]	Ki (human A3AR (hA3AR) [1]): 1.56 ± 0.2 nM
–	84.5 ± 6.4	107 ± 26	–	CNC(=O)[C@@]12C[C@@H]1[C@@H](n1cnc3c(C)nc(C#Cc4ccc(Cl)s4)nc31)[C@H](O)[C@@H]2O [MRS7195]	–
–	68.4 ± 5.3	97.8 ± 0.1	–	CNC(=O)[C@@]12C[C@@H]1[C@@H](n1cnc3cnc(C#Cc4ccc(Cl)s4)nc31)[C@H](O)[C@@H]2O [MRS7220]	–
50.1	–	–	13.6 ± 1.6	CCOC(=O)[C@@]12C[C@@H]1[C@@H](n1cnc3c(NC)nc(C#Cc4ccc(Cl)s4)nc31)[C@H](O)[C@@H]2O [MRS7232]	Ki (human A3AR (hA3AR) [1]): 5.38 ± 0.03 nM
–	–	1 ± 7	–	CCOC(=O)[C@@]12C[C@@H]1[C@@H](n1ccc3c(NC)nc(C#Cc4ccc(Cl)s4)nc31)[C@H](O)[C@@H]2O [MRS7299]	EC50 (human A3AR (hA3AR) [7]): > 10000 nM; LogEC50 (NA, not significantly active at 10 μM) [8]: > 10 µM
851	–	–	34.9 ± 2.3	OC[C@H]1O[C@@H](n2cnc3c(NCc4ccccc4)ncnc32)[C@H](O)[C@@H]1O [N^6-benzyl-adenosine]	–
589	–	–	75.8 ± 3	OC[C@H]1O[C@@H](n2cnc3c(Nc4ccccc4)ncnc32)[C@H](O)[C@@H]1O [N^6-phenyl-adenosine]	Ki (human A3AR (hA3AR) [1]): 14.9 ± 3.1 nM
–	56.6 ± 1.9	102 ± 6	–	C[C@H](Cc1ccccc1)Nc1ncnc2c1ncn2[C@@H]1O[C@H](CO)[C@@H](O)[C@H]1O [R-PIA]	–
–	51 ± 1.4	97 ± 3	–	C[C@@H](Cc1ccccc1)Nc1ncnc2c1ncn2[C@@H]1O[C@H](CO)[C@@H](O)[C@H]1O [S-PIA]	–

SMILES	EC50 [2] [nM]	Emax [3] [%]	Emax (human A3AR (hA3AR) [4]) [%]	Emax [6] [%]	further results
CCNC(=O)[C@H]1O[C@@H](n2cnc3c(N)ncnc32)[C@H](O)[C@@H]1O [NECA]	–	–	103	–	–
